{"source": "ChEMBL document CHEMBL4020842", "about": "“Discovery of N1-(4-((7-Cyclopentyl-6-(dimethylcarbamoyl)-7 H-pyrrolo[2,3- d]pyrimidin-2-yl)amino)phenyl)- N8-hydroxyoctanediamide as a Novel Inhibitor Targeting Cyclin-dependent Kinase 4/9 (CDK4/9) and Histone Deacetlyase1 (HDAC1) against Malignant Cancer” (J Med Chem, 2018)", "key": {"[1]": {"system": "Hep 3B2", "assay": "Cell cycle arrest in human Hep3B cells assessed as accumulation at G2 phase at 2.5 to 10 uM after 24 hrs by propidium iodide staining based flow cytometry", "type": "functional", "in_short": "(§1)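 Cells were exposed for 24 h to a range of concentrations (625 nM, 2.5 and 10 µM), with DMSO vehicle as control. They were then stained with propidium iodide and analysed by flow cytometry to obtain the percentages of cells in G0/G1, S and G2 phases.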"}, "[2]": {"assay": "Clearance in Sprague-Dawley rat at 20 mg/kg, ip administered as single dose by HPLC analysis", "type": "ADME, organism-based", "details": "in vivo"}, "[3]": {"system": "HepG2", "assay": "Induction of apoptosis in human HepG2 cells assessed as caspase-3 cleavage after 48 hrs by Western blot method", "type": "functional, cell-based", "in_short": "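Cells were treated with or without compound and control for 48 h, then lysed. Bcl-2 and cleaved caspase 3 were assessed by Western blot.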"}, "[4]": {"system": "NCI-H460", "assay": "Downregulation of Cyclin-D1 protein expression in human NCI-H460 cells after 48 hrs by Western blot method", "type": "functional, cell-based", "in_short": "(§2)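 Treated cells were lysed and CDK4 and cyclin D1 protein levels were assessed by Western blot.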"}, "[5]": {"target": "CDK4/CDK9 (Homo sapiens) (UniProt P11802+P50750)", "sequence (P11802 whole entry, looked up)": "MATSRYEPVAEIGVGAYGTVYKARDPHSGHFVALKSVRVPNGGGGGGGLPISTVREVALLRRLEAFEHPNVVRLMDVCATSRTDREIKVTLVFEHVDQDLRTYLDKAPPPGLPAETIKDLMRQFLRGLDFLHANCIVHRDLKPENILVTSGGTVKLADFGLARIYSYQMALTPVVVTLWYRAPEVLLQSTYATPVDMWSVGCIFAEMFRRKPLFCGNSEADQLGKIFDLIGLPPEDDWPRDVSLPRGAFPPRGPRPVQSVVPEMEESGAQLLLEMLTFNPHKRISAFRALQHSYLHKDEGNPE", "sequence (P50750 whole entry, looked up)": "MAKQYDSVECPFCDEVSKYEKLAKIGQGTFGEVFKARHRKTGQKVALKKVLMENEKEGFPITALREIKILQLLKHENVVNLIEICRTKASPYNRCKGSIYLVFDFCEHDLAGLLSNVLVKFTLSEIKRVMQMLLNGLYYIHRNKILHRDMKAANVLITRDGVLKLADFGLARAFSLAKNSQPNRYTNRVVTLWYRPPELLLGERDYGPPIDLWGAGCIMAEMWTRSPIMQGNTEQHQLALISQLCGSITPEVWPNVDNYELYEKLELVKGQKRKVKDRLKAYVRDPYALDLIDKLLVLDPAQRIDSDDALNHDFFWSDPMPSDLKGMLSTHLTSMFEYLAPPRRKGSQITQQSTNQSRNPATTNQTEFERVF", "assay": "Inhibition of CDK4/CDK9 in human MDA-MB-231 cells assessed as reduction in Rb phosphorylation at Ser807/811 residues at 1 uM after 48 hrs by Western blot method", "type": "cell-based"}, "[6]": {"system": "HepG2", "assay": "Induction of apoptosis in human HepG2 cells assessed as early apoptotic cells at 5 uM after 48 hrs by annexin V-FITC/propidium iodide staining based flow cytometry (reference value: 0.3%)", "type": "functional"}, "[7]": {"target": "Cyclin-dependent kinase 5/CDK5 activator 1 (Homo sapiens) (UniProt Q00535+Q15078)", "sequence (Q00535 whole entry)": "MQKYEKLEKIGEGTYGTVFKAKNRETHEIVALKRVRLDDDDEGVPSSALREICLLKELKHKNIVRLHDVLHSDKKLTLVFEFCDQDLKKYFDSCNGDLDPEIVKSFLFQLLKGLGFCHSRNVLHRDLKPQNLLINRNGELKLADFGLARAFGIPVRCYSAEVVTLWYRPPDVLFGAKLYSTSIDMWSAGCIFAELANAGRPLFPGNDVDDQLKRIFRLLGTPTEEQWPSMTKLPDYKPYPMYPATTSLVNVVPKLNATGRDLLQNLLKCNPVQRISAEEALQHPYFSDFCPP", "sequence (Q15078 99-307 partner limits assumed)": "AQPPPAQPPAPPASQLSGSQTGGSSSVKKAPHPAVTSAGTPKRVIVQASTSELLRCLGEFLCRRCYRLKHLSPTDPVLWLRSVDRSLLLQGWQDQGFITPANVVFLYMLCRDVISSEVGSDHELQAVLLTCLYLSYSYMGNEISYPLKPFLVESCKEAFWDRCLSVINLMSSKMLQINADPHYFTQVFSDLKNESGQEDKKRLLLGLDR", "assay": "Inhibition of recombinant human full length N-terminal 6His-tagged CDK5/N-terminal GST-tagged p35 co-expressed in baculovirus infected sf21 cells at 1 uM using histone H1 substrate in presence of [gamma33P]ATP after 10 mins by scintillation counting method relative to control"}, "[8]": {"assay": "Half life in Sprague-Dawley rat at 20 mg/kg, po administered as single dose by HPLC analysis", "type": "ADME, organism-based", "details": "in vivo"}, "[9]": {"system": "MDA-MB-231", "assay": "Cytotoxicity against human MDA-MB-231 cells assessed as reduction in cell viability after 72 hrs by CCK8 assay", "type": "functional, cell-based", "details": "MDA-MB-231, 72 h"}, "[10]": {"system": "MDA-MB-231", "assay": "Cell cycle arrest in human MDA-MB-231 cells assessed as decrease in S-phase at 625 nM after 24 hrs by propidium iodide staining based flow cytometry", "type": "functional", "in_short": "as §1"}, "[11]": {"assay": "Cmax in Sprague-Dawley rat at 20 mg/kg, ip administered as single dose by HPLC analysis", "type": "ADME, organism-based", "design": "dose 20 mg/kg, route intraperitoneal", "details": "in vivo"}, "[12]": {"system": "MDA-MB-231", "assay": "Induction of apoptosis in human MDA-MB-231 cells after 48 hrs by annexin V-FITC/propidium iodide staining based flow cytometry", "type": "functional, cell-based"}, "[13]": {"system": "HepG2", "assay": "Induction of apoptosis in human HepG2 cells assessed as live cells at 10 uM after 48 hrs by annexin V-FITC/propidium iodide staining based flow cytometry (reference value: 96.7%)", "type": "functional"}, "[14]": {"system": "T47D", "assay": "Downregulation of Cyclin-D1 protein expression in human T47D cells after 48 hrs by Western blot method", "type": "functional, cell-based", "in_short": "as §2"}, "[15]": {"system": "HepG2", "assay": "Cell cycle arrest in human HepG2 cells assessed as decrease in S-phase at 625 nM after 24 hrs by propidium iodide staining based flow cytometry", "type": "functional", "in_short": "as §1"}, "[16]": {"system": "T47D", "assay": "Induction of apoptosis in human T47D cells assessed as live cells at 5 uM after 48 hrs by annexin V-FITC/propidium iodide staining based flow cytometry (reference value: 85.3%)", "type": "functional"}, "[17]": {"system": "Mus musculus", "assay": "Toxicity in Balb/c mouse assessed as weight loss at 45 to 130 mg/kg, ip for 16 consecutive days", "type": "organism-based", "details": "in vivo"}, "[18]": {"system": "HepG2", "assay": "Induction of apoptosis in human HepG2 cells assessed as late apoptotic cells at 1 uM after 48 hrs by annexin V-FITC/propidium iodide staining based flow cytometry (reference value: 0.64%)", "type": "functional"}, "[19]": {"system": "NCI-H460", "assay": "Cytotoxicity against human NCI-H460 cells assessed as reduction in cell viability after 72 hrs by CCK8 assay", "type": "functional, cell-based", "details": "NCI-H460, 72 h"}, "[20]": {"system": "T47D", "assay": "Cytotoxicity against human T47D cells assessed as reduction in cell viability after 72 hrs by CCK8 assay", "type": "functional, cell-based"}, "[21]": {"system": "A549", "assay": "Cell cycle arrest in human A549 cells assessed as decrease in S-phase at 625 nM after 24 hrs by propidium iodide staining based flow cytometry", "type": "functional", "in_short": "as §1"}, "[22]": {"system": "NCI-H460", "assay": "Induction of apoptosis in human NCI-H460 cells assessed as early apoptotic cells at 5 uM after 48 hrs by annexin V-FITC/propidium iodide staining based flow cytometry (reference value: 0.11%)", "type": "functional"}, "[23]": {"assay": "Aqueous solubility in pH 7.4 PBS buffer at 1 mg sonicated for 24 hrs and incubated under unstirred condition for 24 hrs by HPLC method", "type": "physicochemical"}, "[24]": {"system": "HepG2", "assay": "Induction of apoptosis in human HepG2 cells assessed as late apoptotic cells at 5 uM after 48 hrs by annexin V-FITC/propidium iodide staining based flow cytometry (reference value: 0.64%)", "type": "functional"}, "[25]": {"system": "A549", "assay": "Cytotoxicity against human A549 cells assessed as reduction in cell viability after 72 hrs by CCK8 assay", "type": "functional, cell-based", "details": "A549, 72 h"}, "[26]": {"target": "Histone deacetylase 1 (Homo sapiens, UniProt Q13547)", "sequence (Q13547 whole entry)": "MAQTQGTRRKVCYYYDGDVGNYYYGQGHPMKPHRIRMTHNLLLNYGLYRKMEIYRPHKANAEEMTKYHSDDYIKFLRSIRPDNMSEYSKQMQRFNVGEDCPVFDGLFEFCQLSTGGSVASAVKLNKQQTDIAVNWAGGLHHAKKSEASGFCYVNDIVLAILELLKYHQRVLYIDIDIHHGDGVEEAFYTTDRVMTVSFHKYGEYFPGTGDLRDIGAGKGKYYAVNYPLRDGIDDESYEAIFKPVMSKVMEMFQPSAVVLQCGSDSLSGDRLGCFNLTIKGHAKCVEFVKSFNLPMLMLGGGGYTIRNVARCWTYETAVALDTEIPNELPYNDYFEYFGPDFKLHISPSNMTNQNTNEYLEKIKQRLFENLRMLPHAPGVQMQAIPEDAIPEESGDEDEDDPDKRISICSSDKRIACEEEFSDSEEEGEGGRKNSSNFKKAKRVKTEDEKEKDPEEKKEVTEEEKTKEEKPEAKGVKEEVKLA", "assay": "Inhibition of HDAC1 in human A549 cells assessed as increase in p53 phosphorylation at Ser15 residue at 1 to 5 uM after 48 hrs by Western blot method", "type": "cell-based"}, "[27]": {"system": "HepG2", "assay": "Induction of apoptosis in human HepG2 cells assessed as necrotic cells at 5 uM after 48 hrs by annexin V-FITC/propidium iodide staining based flow cytometry (reference value: 2.32%)", "type": "functional"}, "[28]": {"system": "T47D", "assay": "Induction of apoptosis in human T47D cells assessed as late apoptotic cells at 10 uM after 48 hrs by annexin V-FITC/propidium iodide staining based flow cytometry (reference value: 6.16%)", "type": "functional"}, "[29]": {"target": "Aurora-C/INCENP (Homo sapiens, UniProt Q9NQS7+Q9UQB9)", "sequence (Q9UQB9 whole entry)": "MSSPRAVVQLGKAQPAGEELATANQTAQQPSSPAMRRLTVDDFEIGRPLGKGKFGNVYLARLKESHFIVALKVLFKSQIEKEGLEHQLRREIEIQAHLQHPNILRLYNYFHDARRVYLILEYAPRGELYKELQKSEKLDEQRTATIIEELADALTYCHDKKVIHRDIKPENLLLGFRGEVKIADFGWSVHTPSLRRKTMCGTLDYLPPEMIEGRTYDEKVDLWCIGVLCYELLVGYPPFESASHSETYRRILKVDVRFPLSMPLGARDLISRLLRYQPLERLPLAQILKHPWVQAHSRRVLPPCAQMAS", "sequence (Q9NQS7 whole entry)": "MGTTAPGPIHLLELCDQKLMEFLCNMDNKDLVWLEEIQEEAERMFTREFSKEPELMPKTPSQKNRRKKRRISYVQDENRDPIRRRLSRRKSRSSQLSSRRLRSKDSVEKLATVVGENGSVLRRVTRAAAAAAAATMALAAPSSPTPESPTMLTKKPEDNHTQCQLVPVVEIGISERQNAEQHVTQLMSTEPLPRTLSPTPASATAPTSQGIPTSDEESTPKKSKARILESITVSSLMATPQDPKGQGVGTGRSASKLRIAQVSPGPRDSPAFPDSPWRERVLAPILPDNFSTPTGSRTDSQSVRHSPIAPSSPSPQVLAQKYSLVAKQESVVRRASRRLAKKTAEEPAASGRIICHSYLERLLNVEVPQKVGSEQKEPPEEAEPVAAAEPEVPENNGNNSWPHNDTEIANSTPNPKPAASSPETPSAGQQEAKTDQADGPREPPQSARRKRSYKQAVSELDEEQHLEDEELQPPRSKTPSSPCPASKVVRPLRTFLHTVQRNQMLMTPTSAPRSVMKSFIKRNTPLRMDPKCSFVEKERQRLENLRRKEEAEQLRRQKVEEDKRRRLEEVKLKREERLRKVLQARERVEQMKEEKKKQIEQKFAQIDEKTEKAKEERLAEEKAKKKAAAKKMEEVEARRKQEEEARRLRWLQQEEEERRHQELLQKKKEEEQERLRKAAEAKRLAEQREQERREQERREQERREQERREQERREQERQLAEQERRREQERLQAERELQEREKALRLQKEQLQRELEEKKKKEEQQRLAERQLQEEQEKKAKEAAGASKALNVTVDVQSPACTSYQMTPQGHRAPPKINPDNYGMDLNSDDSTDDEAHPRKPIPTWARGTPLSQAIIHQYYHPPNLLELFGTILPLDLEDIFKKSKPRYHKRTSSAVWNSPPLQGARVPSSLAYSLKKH", "assay": "Inhibition of recombinant human N-terminal His6-tagged Aurora-C (35-end residues)/N-terminal GST-tagged INCENP (821-end residues) expressed in baculovirus infected sf21 cells using AKRRRLSSLRA substrate in presence of [gamma33P]ATP after 10 mins by scintillation counting method"}, "[30]": {"system": "Hep 3B2", "assay": "Cell cycle arrest in human Hep3B cells assessed as accumulation at G0/G1 phase at 625 nM after 24 hrs by propidium iodide staining based flow cytometry", "type": "functional", "in_short": "as §1"}, "[31]": {"system": "T47D", "assay": "Induction of apoptosis in human T47D cells assessed as live cells at 1 uM after 48 hrs by annexin V-FITC/propidium iodide staining based flow cytometry (reference value: 85.3%)", "type": "functional"}, "[32]": {"assay": "Half life in Sprague-Dawley rat at 20 mg/kg, ip administered as single dose by HPLC analysis", "type": "ADME, organism-based", "details": "in vivo"}, "[33]": {"system": "NCI-H460", "assay": "Induction of apoptosis in human NCI-H460 cells assessed as late apoptotic cells at 1 uM after 48 hrs by annexin V-FITC/propidium iodide staining based flow cytometry (reference value: 1.29%)", "type": "functional"}, "[34]": {"system": "NCI-H460", "assay": "Induction of apoptosis in human NCI-H460 cells assessed as early apoptotic cells at 10 uM after 48 hrs by annexin V-FITC/propidium iodide staining based flow cytometry (reference value: 0.11%)", "type": "functional"}}, "note": "Calls of active or inactive are those of the source. The calls are words filed in the database; no cut-off is given here."}
{"smiles": "CN(C)C(=O)c1cc2cnc(Nc3ccc(NC(=O)CCCCCCC(=O)NO)cc3)nc2n1C1CCCC1", "values": [{"measurement": "Activity", "setting": "[1]", "value": "Active"}, {"measurement": "CL/F", "setting": "[2]", "value": 210, "unit": "mL/min/kg"}, {"measurement": "Activity", "setting": "[3]", "value": "Active"}, {"measurement": "Activity", "setting": "[4]", "value": "Dose-dependent effect"}, {"measurement": "inhibition", "setting": "[5]", "value": "Active"}, {"measurement": "Activity", "setting": "[6]", "value": 7.31, "unit": "%"}, {"measurement": "inhibition", "setting": "[7]", "value": 72, "unit": "%"}, {"measurement": "half-life", "setting": "[8]", "value": 14.9, "unit": "h"}, {"measurement": "IC50", "setting": "[9]", "value": 1.86, "unit": "µM"}, {"measurement": "Activity", "setting": "[10]", "value": "Active"}, {"measurement": "Cmax", "setting": "[11]", "value": 360, "unit": "ng/mL"}, {"measurement": "Activity", "setting": "[12]", "value": "Dose-dependent effect"}, {"measurement": "Activity", "setting": "[13]", "value": 73.3, "unit": "%"}, {"measurement": "Activity", "setting": "[14]", "value": "Dose-dependent effect"}, {"measurement": "Activity", "setting": "[15]", "value": "Active"}, {"measurement": "Activity", "setting": "[16]", "value": 76.5, "unit": "%"}, {"measurement": "Activity", "setting": "[17]", "value": "Non-Toxic"}, {"measurement": "Activity", "setting": "[18]", "value": 6.07, "unit": "%"}, {"measurement": "IC50", "setting": "[19]", "value": 3.78, "unit": "µM"}, {"measurement": "IC50", "setting": "[20]", "value": 2.59, "unit": "µM"}, {"measurement": "Activity", "setting": "[21]", "value": "Active"}, {"measurement": "Activity", "setting": "[22]", "value": 1.82, "unit": "%"}, {"measurement": "solubility at 24 h", "setting": "[23]", "value": 0.35, "unit": "µg/mL"}, {"measurement": "Activity", "setting": "[24]", "value": 11.1, "unit": "%"}, {"measurement": "IC50", "setting": "[25]", "value": 1.33, "unit": "µM"}, {"measurement": "inhibition", "setting": "[26]", "value": "Active"}, {"measurement": "Activity", "setting": "[27]", "value": 6.13, "unit": "%"}, {"measurement": "Activity", "setting": "[28]", "value": 17.1, "unit": "%"}, {"measurement": "IC50", "setting": "[29]", "value": 0.022, "unit": "µM"}, {"measurement": "Activity", "setting": "[30]", "value": "Active"}, {"measurement": "Activity", "setting": "[31]", "value": 88.3, "unit": "%"}, {"measurement": "half-life", "setting": "[32]", "value": 9.65, "unit": "h"}, {"measurement": "Activity", "setting": "[33]", "value": 1.48, "unit": "%"}, {"measurement": "Activity", "setting": "[34]", "value": 3.95, "unit": "%"}]}
